The target of assay [1] is Prolyl endopeptidase FAP (Homo sapiens) (UniProt Q12884). Kind of assay: Inhibition of human recombinant FAP at 100 uM using fluorogenic DPP substrate1 relative to control.
Assay [2] shares this target. As to the kind of experiment: Inhibition of human recombinant FAP at 10 uM using fluorogenic DPP substrate1 relative to control.
A further assay deals with T1, Prolyl endopeptidase (Homo sapiens, UniProt P48147).
T1 sequence (P48147 whole entry): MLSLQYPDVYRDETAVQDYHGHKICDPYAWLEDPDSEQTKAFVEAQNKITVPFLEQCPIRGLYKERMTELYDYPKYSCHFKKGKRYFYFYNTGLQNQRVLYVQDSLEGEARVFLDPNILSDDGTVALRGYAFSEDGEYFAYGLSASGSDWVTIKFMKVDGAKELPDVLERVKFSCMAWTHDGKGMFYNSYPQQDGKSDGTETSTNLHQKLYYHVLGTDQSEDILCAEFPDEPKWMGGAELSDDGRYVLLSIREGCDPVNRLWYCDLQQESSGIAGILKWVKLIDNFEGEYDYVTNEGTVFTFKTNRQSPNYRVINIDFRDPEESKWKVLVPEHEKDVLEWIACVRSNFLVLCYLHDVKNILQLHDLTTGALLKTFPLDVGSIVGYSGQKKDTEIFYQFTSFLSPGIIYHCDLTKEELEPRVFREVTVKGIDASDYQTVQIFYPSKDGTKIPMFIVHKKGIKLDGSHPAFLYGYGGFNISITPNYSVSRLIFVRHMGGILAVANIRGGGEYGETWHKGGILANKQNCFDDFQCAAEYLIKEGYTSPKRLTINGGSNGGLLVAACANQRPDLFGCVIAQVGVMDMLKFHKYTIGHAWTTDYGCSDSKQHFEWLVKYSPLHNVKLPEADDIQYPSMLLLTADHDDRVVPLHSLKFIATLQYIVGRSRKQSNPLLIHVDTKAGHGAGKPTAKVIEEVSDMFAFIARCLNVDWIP
Kind of assay: (§1) Inhibition of recombinant human POP pre-incubated for 30 mins before addition of ZGP-pNA substrate by absorbance assay.

Assay [3] can be described thus: Drug metabolism in buffer assessed as formation of [(2R)-1-(2-benzyl-3-oxo-isoindoline-4-carbonyl)pyrrolidin-2-yl]boronic acid after 10 mins by LC-MS analysis. An outline of the steps: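 Boronic ester hydrolysis was followed by LC-MS (UHPLC-QTOF, positive ESI). Ester from a 100 mM DMSO stock was diluted 1:10 into buffer in a capped autosampler vial. Aliquots were taken at 5 min intervals and loop-injected in 1:1 water/acetonitrile with 0.1% formic acid. The boronic ester remaining was tracked over time.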

The target in another assay is T2, Prolyl endopeptidase FAP (Homo sapiens, UniProt Q12884).
T2 sequence (Q12884 whole entry): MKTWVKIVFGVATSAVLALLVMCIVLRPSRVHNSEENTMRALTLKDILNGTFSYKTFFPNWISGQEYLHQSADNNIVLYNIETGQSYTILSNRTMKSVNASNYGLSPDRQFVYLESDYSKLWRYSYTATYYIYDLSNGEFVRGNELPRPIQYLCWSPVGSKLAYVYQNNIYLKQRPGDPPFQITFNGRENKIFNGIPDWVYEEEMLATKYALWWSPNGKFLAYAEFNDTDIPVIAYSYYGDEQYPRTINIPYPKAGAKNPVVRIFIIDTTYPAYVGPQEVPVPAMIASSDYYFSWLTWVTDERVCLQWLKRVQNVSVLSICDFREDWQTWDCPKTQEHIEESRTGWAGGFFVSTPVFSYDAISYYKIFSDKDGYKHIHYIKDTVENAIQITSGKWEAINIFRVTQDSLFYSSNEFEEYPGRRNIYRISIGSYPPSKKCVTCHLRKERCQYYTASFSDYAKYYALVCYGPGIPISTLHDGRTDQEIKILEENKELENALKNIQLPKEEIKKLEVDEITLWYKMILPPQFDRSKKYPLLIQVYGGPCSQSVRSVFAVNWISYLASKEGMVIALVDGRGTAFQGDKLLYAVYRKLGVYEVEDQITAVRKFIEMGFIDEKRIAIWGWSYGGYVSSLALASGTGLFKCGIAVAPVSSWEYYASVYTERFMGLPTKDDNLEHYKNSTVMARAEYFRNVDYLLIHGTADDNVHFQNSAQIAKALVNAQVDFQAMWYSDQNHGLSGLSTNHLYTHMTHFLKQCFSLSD
As to the kind of experiment: Inhibition of FAP (unknown origin).

Assay [4] concerns the target T3, Prolyl endopeptidase (Homo sapiens) (UniProt P48147).
T3 sequence (whole entry): T1 sequence (P48147 whole entry)
Described as §1.

This is an account of results in ChEMBL document CHEMBL4334469, “Integrated Synthetic, Biophysical, and Computational Investigations of Covalent Inhibitors of Prolyl Oligopeptidase and Fibroblast Activation Protein α” (J Med Chem, 2019).

SMILES strings stand for the structures. pIC50, pKi: −log10 of the molar value. Activity calls are given as the source filed them. The rule behind the calls is not given here. Peptide text beside a SMILES is read from it. * marks the point of attachment. Cbz = O=C(OCc1ccccc1)*

Turning to `O=C(c1cccc2c1C(=O)N(Cc1ccccc1)C2)N1CCCC1`, in assay [1], the inhibition is under 5%.
Consider `O=C[C@@H]1CCCN1C(=O)c1cccc2c1C(=O)N(Cc1ccccc1)C2`, for which the inhibition in assay [1] was 80%; in assay [2] it was 11%.
With `N#C[C@@H]1CCCN1C(=O)c1cccc2c1C(=O)N(Cc1ccccc1)C2`, in assay [1], the inhibition was determined as 20%.
The same measure, in the same setting: next, `O=C(c1cccc2c1C(=O)N(Cc1ccccc1)C2)N1CC[C@@H](F)C1`: under 5%.
Turning to `N#C[C@@H]1C[C@@H](F)CN1C(=O)c1cccc2c1C(=O)N(Cc1ccccc1)C2`, the inhibition in assay [1] is under 5%. In addition, the pKi at Prolyl endopeptidase was under 4.00.
Regarding `N#C[C@@H]1CC(F)(F)CN1C(=O)c1cccc2c1C(=O)N(Cc1ccccc1)C2`, in assay [1], the inhibition was under 5%. Also, the pKi on Prolyl endopeptidase is 5.48.
For `CC1(C)[C@H]2C[C@@H]3OB([C@@H]4CCCN4C(=O)c4cccc5c4C(=O)N(Cc4ccccc4)C5)O[C@]3(C)[C@@H]1C2`, the inhibition in assay [1] is under 5%. Further, the Drug metabolism in assay [3] is 90%.
On to `CC(C)[C@H](NC(=O)c1ccncc1)C(=O)N1CCC[C@H]1B(O)O`, for which, on Prolyl endopeptidase FAP, the negative logarithm of the IC50 (pIC50) is under 4.00.
Turning to `CC1(C)[C@@H]2C[C@@H](O)[C@@](C)(O)[C@H]1C2`, the inhibition result in assay [4] was “inactive”.
In the case of `N#C[C@@H]1C[C@H](F)CN1C(=O)c1cccc2c1C(=O)N(Cc1ccccc1)C2`, the inhibition in assay [1] was under 5%. At Prolyl endopeptidase, the negative-log Ki (pKi) was 6.77.
In the case of `O=C[C@@H]1CCCN1C(=O)[C@@H]1CCCN1C(=O)OCc1ccccc1` (Cbz-Pro-Pro-aldehyde), the inhibition in assay [1] is under 5%.
Same read-out and setting: next, `O=C(c1cccc2c1C(=O)N(Cc1ccccc1)C2)N1CC[C@H](F)C1`: under 5%.

Broadly, the inhibition is the relative decrease from the control value, in per cent. The pKi is the Ki on a negative log10 scale, so that one unit is a factor of ten. As usually defined, the pIC50 is the negative decadic logarithm of the IC50, by convention in mol/L. The low end stands for a large IC50, the high end for a small IC50.
